ChEMBL document CHEMBL1147968, “Novel lbeta-methylcarbapenems having cyclic sulfonamide moieties: synthesis and evaluation of in vitro antibacterial activity” (2007)
In brackets after ≈: the same amount, converted by molar mass.

Key:
Assay type in all cases: functional
[1] = test system: Staphylococcus aureus; test: Antibacterial activity against Staphylococcus aureus 1218 after 18 to 24 hrs by agar dilution method
Procedure, shortened: (§1)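 MICs were determined by agar dilution on test agar. An overnight tryptosoy broth culture was diluted in the same broth to about 10⁶ cells/mL and spotted with an inoculating device onto agar containing serial twofold dilutions of compound. Plates were incubated at 37 °C for 18–20 h, and the MIC was the lowest concentration with no visible growth.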

[2] = test system: Staphylococcus; test: Antibacterial activity against coagulase negative Staphylococcus after 18 to 24 hrs by agar dilution method
Procedure, shortened: (§2)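 Agar dilution on test agar holding serial twofold dilutions of compound. Overnight tryptosoy broth cultures were diluted in the same broth to about 10⁶ cells/mL and spotted with an inoculating device. Plates were incubated at 37 °C for 18–20 h.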

[3] = test system: Enterococcus faecalis; test: Antibacterial activity against Enterococcus faecalis 2347 after 18 to 24 hrs by agar dilution method; procedure, shortened: as §1
[4] = test system: Streptococcus pyogenes; test: Antibacterial activity against Streptococcus pyogenes 9889 after 18 to 24 hrs by agar dilution method; procedure, shortened: as §2
[5] = test system: Streptococcus agalactiae; test: Antibacterial activity against Streptococcus agalactiae 32 after 18 to 24 hrs by agar dilution method; procedure, shortened: as §1
[6] = test system: Streptococcus pneumoniae; test: Antibacterial activity against Streptococcus pneumoniae 0025 after 18 to 24 hrs by agar dilution method; procedure, shortened: as §1
[7] = test system: Haemophilus influenzae; test: Antibacterial activity against Haemophilus influenzae 1210 after 18 to 24 hrs by agar dilution method; procedure, shortened: as §1
[8] = test system: Escherichia coli; test: Antibacterial activity against Escherichia coli 04 after 18 to 24 hrs by agar dilution method; procedure, shortened: as §1
[9] = test system: Klebsiella pneumoniae; test: Antibacterial activity against Klebsiella pneumoniae 523 after 18 to 24 hrs by agar dilution method; procedure, shortened: as §1
[10] = test system: Citrobacter freundii; test: Antibacterial activity against Citrobacter freundii 323 after 18 to 24 hrs by agar dilution method; procedure, shortened: as §1
[11] = test system: Enterobacter cloacae; test: Antibacterial activity against Enterobacter cloacae 34 after 18 to 24 hrs by agar dilution method; procedure, shortened: as §1
[12] = test system: Serratia marcescens; test: Antibacterial activity against Serratia marcescens 3349 after 18 to 24 hrs by agar dilution method; procedure, shortened: as §1
[13] = test system: Acinetobacter baumannii; test: Antibacterial activity against Acinetobacter baumannii 2289 after 18 to 24 hrs by agar dilution method; procedure, shortened: as §1
[14] = test system: Pseudomonas aeruginosa; test: Antibacterial activity against Pseudomonas aeruginosa 5455 after 18 to 24 hrs by agar dilution method; procedure, shortened: as §1

Structure (SMILES) | MIC [1] [µg/mL] | MIC [2] [µg/mL] | MIC [3] [µg/mL] | MIC [4] [µg/mL] | MIC [5] [µg/mL] | MIC [6] [µg/mL] | MIC [7] [µg/mL] | MIC [8] [µg/mL] | MIC [9] [µg/mL] | MIC [10] [µg/mL] | MIC [11] [µg/mL] | MIC [12] [µg/mL] | MIC [13] [µg/mL] | MIC [14] [µg/mL]
CCN1CCN(C[C@@H]2C[C@H](SC3=C(C(=O)O)N4C(=O)C([C@@H](C)O)C4[C@H]3C)CN2)S1(=O)=O (some centres not stated) | 25 (≈ 52.7 µM) | 0.198 (≈ 0.417 µM) | 6.25 (≈ 13.2 µM) | 0.02 (≈ 0.0421 µM) | 0.04 (≈ 0.0843 µM) | 0.04 (≈ 0.0843 µM) | 12.5 (≈ 26.3 µM) | 0.098 (≈ 0.206 µM) | 0.198 (≈ 0.417 µM) | 0.098 (≈ 0.206 µM) | 0.098 (≈ 0.206 µM) | 0.098 (≈ 0.206 µM) | 25 (≈ 52.7 µM) | 12.5 (≈ 26.3 µM)
C[C@@H](O)C1C(=O)N2C(C(=O)O)=C(S[C@@H]3CN[C@H](CN4CCN(C)S4(=O)=O)C3)[C@H](C)C12 (some centres not stated) | 12.5 (≈ 27.1 µM) | 0.098 (≈ 0.213 µM) | 6.25 (≈ 13.6 µM) | 0.02 (≈ 0.0434 µM) | 0.02 (≈ 0.0434 µM) | 0.02 (≈ 0.0434 µM) | 6.25 (≈ 13.6 µM) | 0.049 (≈ 0.106 µM) | 0.098 (≈ 0.213 µM) | 0.049 (≈ 0.106 µM) | 0.049 (≈ 0.106 µM) | 0.098 (≈ 0.213 µM) | 12.5 (≈ 27.1 µM) | 3.12 (≈ 6.78 µM)
C[C@@H](O)C1C(=O)N2C(C(=O)O)=C(S[C@@H]3CN[C@H](CN4CC(C)(C)NS4(=O)=O)C3)[C@H](C)C12 (some centres not stated) | 3.12 (≈ 6.57 µM) | 0.098 (≈ 0.206 µM) | 6.25 (≈ 13.2 µM) | 0.01 (≈ 0.0211 µM) | 0.02 (≈ 0.0421 µM) | 0.02 (≈ 0.0421 µM) | 6.25 (≈ 13.2 µM) | 0.049 (≈ 0.103 µM) | 0.049 (≈ 0.103 µM) | 0.049 (≈ 0.103 µM) | 0.098 (≈ 0.206 µM) | 0.049 (≈ 0.103 µM) | 12.5 (≈ 26.3 µM) | 3.12 (≈ 6.58 µM)
